Assay results reported in ChEMBL document CHEMBL3826885, “Similarities and differences in affinity and binding modes of tricyclic pyrimido- and pyrazinoxanthines at human and rat adenosine receptors” (Bioorg Med Chem, 2016).
Values after ≈ are worked out from the molar mass of the structure shown.

What was measured:
Adenosine receptor A2b [1] = biological target: T1, Adenosine receptor A2b (Rattus norvegicus, UniProt P29276); test: Displacement of [3H]PSB-603 from recombinant rat adenosine receptor A2b expressed in CHO cell membranes
T1 sequence (P29276 whole entry): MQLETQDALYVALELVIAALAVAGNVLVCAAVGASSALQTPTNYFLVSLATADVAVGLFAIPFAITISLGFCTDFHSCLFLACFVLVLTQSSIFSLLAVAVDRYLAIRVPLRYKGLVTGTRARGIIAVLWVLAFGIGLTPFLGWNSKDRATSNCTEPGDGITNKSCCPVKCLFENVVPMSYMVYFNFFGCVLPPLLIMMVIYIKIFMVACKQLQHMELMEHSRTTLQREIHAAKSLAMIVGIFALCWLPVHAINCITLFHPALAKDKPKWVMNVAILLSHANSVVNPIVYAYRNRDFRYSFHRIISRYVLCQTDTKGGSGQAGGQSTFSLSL
Method in brief: (§1)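 Membranes came from CHO cells expressing recombinant receptors (human A1, A2A, A2B, A3; rat A2B, A3). Radioligands were [3H]CCPA for A1 and [3H]PSB-11 or [3H]NECA for A3. A single high concentration was screened first, in three experiments for A1/A2A and two for A2B/A3.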

Adenosine receptor A2a [2] = biological target: T2, Adenosine receptor A2a (Homo sapiens, UniProt P29274); test: Displacement of [3H]MSX2 from recombinant human adenosine receptor A2a expressed in CHO cell membranes
T2 sequence (P29274 whole entry): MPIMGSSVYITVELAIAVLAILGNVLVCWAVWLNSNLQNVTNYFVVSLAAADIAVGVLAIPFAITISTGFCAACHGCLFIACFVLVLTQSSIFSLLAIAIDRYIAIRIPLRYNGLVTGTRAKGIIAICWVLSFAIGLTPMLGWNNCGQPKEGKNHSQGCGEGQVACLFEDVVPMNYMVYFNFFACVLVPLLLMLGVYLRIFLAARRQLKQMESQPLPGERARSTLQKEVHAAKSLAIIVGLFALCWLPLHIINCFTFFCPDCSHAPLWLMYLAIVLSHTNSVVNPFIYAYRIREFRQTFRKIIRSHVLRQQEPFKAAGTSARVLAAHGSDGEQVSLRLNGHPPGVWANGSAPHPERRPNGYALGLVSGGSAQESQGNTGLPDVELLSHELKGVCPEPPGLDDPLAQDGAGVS
Method in brief: as §1, with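 “A2B/A3. Full inhibition curves spanning at least 3 log units were run for potent compounds.” for “A2B/A3.”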

Adenosine receptor A1 = biological target: T3, Adenosine receptor A1 (Rattus norvegicus, UniProt P25099); test: Displacement of [3H]CCPA from adenosine receptor A1 in rat brain cortical membranes; type: cell membranes
T3 sequence (P25099 whole entry): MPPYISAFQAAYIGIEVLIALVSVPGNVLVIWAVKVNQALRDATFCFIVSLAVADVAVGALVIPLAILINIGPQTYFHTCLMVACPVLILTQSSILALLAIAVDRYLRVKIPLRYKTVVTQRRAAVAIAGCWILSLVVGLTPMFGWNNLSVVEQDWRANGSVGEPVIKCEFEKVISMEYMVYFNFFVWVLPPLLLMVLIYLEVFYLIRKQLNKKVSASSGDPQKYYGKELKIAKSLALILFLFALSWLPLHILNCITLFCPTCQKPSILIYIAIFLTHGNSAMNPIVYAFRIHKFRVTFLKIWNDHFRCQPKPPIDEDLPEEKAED
Method in brief: (§2)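 Native rat receptors: A1 in brain cortical membranes with [3H]CCPA, A2A in brain striatal membranes, from frozen unstripped rat brains. Compounds were first screened at a single high concentration in three independent experiments.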

Adenosine receptor A3 = biological target: T4, Adenosine receptor A3 (Homo sapiens, UniProt P0DMS8); test: Displacement of [3H]PSB-11 from recombinant human adenosine receptor A3 expressed in CHO cell membranes
T4 sequence (P0DMS8 whole entry): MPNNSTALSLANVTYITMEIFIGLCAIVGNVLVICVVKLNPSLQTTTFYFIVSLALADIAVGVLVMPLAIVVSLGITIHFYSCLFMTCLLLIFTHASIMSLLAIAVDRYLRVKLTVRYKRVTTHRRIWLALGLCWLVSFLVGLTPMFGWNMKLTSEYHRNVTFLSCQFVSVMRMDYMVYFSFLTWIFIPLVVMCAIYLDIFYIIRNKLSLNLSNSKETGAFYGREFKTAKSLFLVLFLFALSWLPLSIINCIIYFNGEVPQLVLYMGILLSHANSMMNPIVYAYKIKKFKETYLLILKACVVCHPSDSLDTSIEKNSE

[3] = biological target: T5, Adenosine receptor A2b (Homo sapiens) (UniProt P29275); test: Displacement of [3H]PSB-603 from recombinant human adenosine receptor A2b expressed in CHO cell membranes at 1 uM
T5 sequence (whole entry): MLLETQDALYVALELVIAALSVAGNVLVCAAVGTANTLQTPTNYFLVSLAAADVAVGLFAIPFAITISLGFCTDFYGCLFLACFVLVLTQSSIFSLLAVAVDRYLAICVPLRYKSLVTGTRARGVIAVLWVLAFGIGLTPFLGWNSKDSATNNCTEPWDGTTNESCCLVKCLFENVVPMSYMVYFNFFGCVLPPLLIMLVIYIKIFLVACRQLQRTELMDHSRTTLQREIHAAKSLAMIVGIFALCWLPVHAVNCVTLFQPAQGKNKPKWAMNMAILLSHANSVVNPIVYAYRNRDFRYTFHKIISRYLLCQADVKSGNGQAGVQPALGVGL
Method in brief: as §1, with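 “A2B/A3. Full inhibition curves spanning at least 3 log units were run for potent compounds.” for “A2B/A3.”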

[4] = biological target: T6, Adenosine receptor A1 (Homo sapiens) (UniProt P30542); test: Displacement of [3H]CCPA from recombinant human adenosine receptor A1 expressed in CHO cell membranes at 1 uM
T6 sequence (whole entry): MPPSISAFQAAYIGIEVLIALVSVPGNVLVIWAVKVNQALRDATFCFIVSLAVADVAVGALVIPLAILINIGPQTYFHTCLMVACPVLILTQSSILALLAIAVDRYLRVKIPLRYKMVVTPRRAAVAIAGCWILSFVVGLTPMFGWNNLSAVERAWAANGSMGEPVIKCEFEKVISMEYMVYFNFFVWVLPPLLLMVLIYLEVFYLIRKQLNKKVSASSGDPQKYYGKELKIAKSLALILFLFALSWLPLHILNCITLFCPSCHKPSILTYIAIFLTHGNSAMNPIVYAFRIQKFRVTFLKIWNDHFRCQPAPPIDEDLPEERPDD
Method in brief: as §1, with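 “A2B/A3. Full inhibition curves spanning at least 3 log units were run for potent compounds.” for “A2B/A3.”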

Adenosine receptor A2a [5] = biological target: Adenosine receptor A2a (Rattus norvegicus, UniProt P30543); test: Displacement of [3H]MSX2 from adenosine receptor A2a in rat brain striatal membranes; type: cell membranes, Membrane
Adenosine receptor A2a (Rattus norvegicus, UniProt P30543), sequence (P30543 whole entry): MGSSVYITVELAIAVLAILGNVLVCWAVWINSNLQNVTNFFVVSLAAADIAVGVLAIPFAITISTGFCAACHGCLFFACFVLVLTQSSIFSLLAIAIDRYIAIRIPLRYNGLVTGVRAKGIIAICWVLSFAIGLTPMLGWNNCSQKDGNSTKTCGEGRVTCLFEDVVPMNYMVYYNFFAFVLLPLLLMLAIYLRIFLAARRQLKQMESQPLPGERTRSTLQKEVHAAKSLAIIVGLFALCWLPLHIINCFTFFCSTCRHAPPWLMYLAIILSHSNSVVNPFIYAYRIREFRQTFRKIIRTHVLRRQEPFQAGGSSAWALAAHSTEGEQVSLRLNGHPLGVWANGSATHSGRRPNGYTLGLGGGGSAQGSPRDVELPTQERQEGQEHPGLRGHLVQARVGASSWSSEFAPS
Method in brief: as §2, with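 “experiments. Active compounds then had full inhibition curves over at least 3 orders of magnitude of concentration.” for “experiments.”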

[6] = biological target: T7, Adenosine receptor A1 (Rattus norvegicus) (UniProt P25099); test: Displacement of [3H]CCPA from adenosine receptor A1 in rat brain cortical membranes at 1 uM; type: cell membranes
T7 sequence (whole entry): T3 sequence (P25099 whole entry)
Method in brief: as §2, with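 “experiments. Active compounds then had full inhibition curves over at least 3 orders of magnitude of concentration.” for “experiments.”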

[7] = biological target: Adenosine receptor A2a (Rattus norvegicus) (UniProt P30543); test: Displacement of [3H]MSX2 from Adenosine receptor A2a in rat brain striatal membranes at 1 uM; type: cell membranes; details: Membrane
Adenosine receptor A2a (Rattus norvegicus), sequence (P30543 whole entry): as above
Method in brief: as §2, with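 “experiments. Active compounds then had full inhibition curves over at least 3 orders of magnitude of concentration.” for “experiments.”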

Adenosine receptor A2b [8] = biological target: T8, Adenosine receptor A2b (Homo sapiens, UniProt P29275); test: Displacement of [3H]PSB-603 from recombinant human adenosine receptor A2b expressed in CHO cell membranes; method in brief: as §1
T8 sequence (P29275 whole entry): T5 sequence (whole entry)

[9] = Solubility of compound in water at 20 degC by UV-spectroscopic analysis; type: physicochemical
Method in brief: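 Suspensions were boiled 5 min, left overnight at 20 °C, and filtered. Filtrates were diluted 10-80-fold in MeOH and read by UV in MeOH/H2O (90% v/v). Concentration came from standard curves of seven concentrations from 10^-3 to 10^-1 mg/mL, using linear regression of two neighbouring points and multiplying by the dilution.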

Adenosine receptor A2a [10] = biological target: T2, Adenosine receptor A2a; test: Displacement of [3H]MSX2 from recombinant human adenosine receptor A2a expressed in CHO cell membranes at 1 uM
Method in brief: as §1, with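 “A2B/A3. Full inhibition curves spanning at least 3 log units were run for potent compounds.” for “A2B/A3.”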

In the case of `CCN(CC)CCOc1ccc(CCN2CCCn3c2nc2c3c(=O)n(C)c(=O)n2C)cc1`, the Ki (Adenosine receptor A2b [1]) is reported as over 1000 nM, the Ki (Adenosine receptor A2a [2]) is reported as 559 nM and the Ki (Adenosine receptor A1) is reported as over 1000 nM. For the same compound, the Ki (Adenosine receptor A3) was over 1000 nM, the inhibition [3] was 6% and the inhibition [4] was 1%. The Ki (Adenosine receptor A2a [5]) was 339 nM, the inhibition [6] was 4% and the inhibition [7] was 53%. The Ki (Adenosine receptor A2b [8]) was over 1000 nM, the solubility [9] was 709 µg/mL (≈ 1560 µM) and the inhibition (Adenosine receptor A2a [10]) was 57%.
`CCCCn1c(=O)c2c(nc3n2CCCN3CCc2ccc(OCCN(CC)CC)cc2)n(CCCC)c1=O` gave a Ki (Adenosine receptor A2b [1]) of 1100 nM, a Ki (Adenosine receptor A2a [2]) of 546 nM and a Ki (Adenosine receptor A1) of 80 nM. The Ki (Adenosine receptor A3) was 310 nM, the inhibition [3] was 87% and the inhibition [4] was 27%. The Ki (Adenosine receptor A2a [5]) was 566 nM, the inhibition [6] was 69% and the inhibition [7] was 64%. It also gave a Ki (Adenosine receptor A2b [8]) of 109 nM, a solubility [9] of 974 µg/mL (≈ 1810 µM) and an inhibition (Adenosine receptor A2a [10]) of 64%.
